Sampled rows, rich in hits. Any-hit rate of the full collection: about 3.4%.
MEKK3 PB1 HTS – modulators (inhibitors or enhancers) of MEK5 binding to human MEKK3 PB1 domain. actives 1.4% (n = 290,000). bead-based flow cytometry, Alexa488-MEK5 binding to MEKK3; actives lie on both sides; 0 = blocked by unlabeled MEK5, 100 = vehicle. AID 1529. binding response (% of control), % at 10 µM;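 active means binding response more than 3 SD above or below the average of its plate-row segment, actives on both sides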;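 further: Alexa488 bead fluorescence after subtracting the streptavidin-only scavenger bead signal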
VIM-2 inh – inhibitors of Pseudomonas aeruginosa VIM-2 metallo-beta-lactamase; purified VIM-2, nitrocefin hydrolysis, epi-absorbance fluorescence; inhibition, % at 5.6 µM; actives 0.89% (n = 290,000); AID 1527;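 active means inhibition above the mean of all tested compounds plus 3 SD, cutoff set per screening run, cut at about 7.5% in these data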;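 further: red hydrolysis product quenches plate fluorescence so inhibitors raise well fluorescence; 0% = enzyme with DMSO and 100% = DMSO without enzyme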
MEKK2 mut-MEK5 – signal of MEK5 binding to mutant human MEKK2 PB1 domain; bead flow cytometry, Alexa488-MEK5 binding to MEKK2 mutant; percent response, % at 10 µM; actives 0.35% (n = 290,000); in the data active means percent response above about 24%, passing the limit was not always enough
MEKK2wt PB1 HTS – raises or lowers MEK5 binding to wildtype human MEKK2 PB1 domain; Q9Y2U5; bead flow cytometry, Alexa488-MEK5 binding to MEKK2 WT; actives lie on both sides; binding response (% of control), % at 10 µM; actives 1.1% (n = 290,000); AID 1531; in the data active means binding response below about 67% or above about 130%
IMP-1 inh – blocks Pseudomonas aeruginosa IMP-1 metallo-beta-lactamase. purified IMP-1, nitrocefin hydrolysis, epi-absorbance fluorescence. inhibition, % at 5.6 µM. actives 0.45% (n = 290,000). AID 1556;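 active means inhibition above the mean plus 3 SD of all compounds in the same screening run, cut at about 4.5% in these data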;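 further: 0% = IMP-1 with DMSO and 100% = DMSO wells lacking enzyme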
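System: purified IMP-1; amount: IMP-1 0.2 nM before substrate addition; compound: single dose, 5.6 µM; times: 25 °C, 15 min preincubation, 25 min reaction; signal: Epi-absorbance via hydrolysed-nitrocefin quenching of white-plate fluorescence, 480/530 nm, EDTA stop; benchmarks: DMSO with and without IMP-1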
Starred values were filed as active, the others as inactive; nt = not tested or not shown.

SMILES	MEKK3 PB1 HTS	VIM-2 inh	MEKK2 mut-MEK5	MEKK2wt PB1 HTS	IMP-1 inh
O=C1C2CCCCC2C(=O)N1c1ccc(NC2CCN(Cc3ccccc3)CC2)c([N+](=O)[O-])c1 (stereo not drawn)	94	-1	-6	102	-3
COC(=O)c1cc(C)sc1NC(=O)c1ccco1	99	8.1*	2	104	0
C=CCn1c2ccccc2c2nnc(SCC(N)=O)nc21	103	8.9*	4	111	-2
CC(C)c1nnc(NC(=O)C2CCCN2C(=O)Nc2ccccc2[N+](=O)[O-])s1 (stereo not drawn)	107	0	-2	105	-1
CC(=O)c1cccc(Nc2cc(C)nc3c(C)cc(C)cc23)c1	102	10*	0	113	-3
O=C(C/C=N\OCc1c(Cl)cccc1Cl)Oc1ccc(Cl)cc1Cl	108	-2	8	109	12*
CCc1cc(=O)oc2c(C)c(OC(C)C(=O)NC3CC(C)(C)NC(C)(C)C3)ccc12 (stereo not drawn)	92	8.1*	-9	96	2
Cn1nnnc1SCC(=O)NC1CCCCC1	89	-5	-9	94	-3
O=C(/C(=C/c1ccc(Cl)cc1)c1nc2ccccc2[nH]1)c1cccs1	91	-2	-1	96	-2
Cc1ccc(S(=O)(=O)N2CCOCC(=O)NCCOCCNC(=O)COCC2)cc1	103	0	7	101	-2
O=C(O)CCCCCNS(=O)(=O)c1ccc(Cl)cc1	nt	0	nt	nt	0
CCCOc1ccc(/C=N/Nc2ccccc2[N+](=O)[O-])c(OCCC)c1	80	0	-2	76	0
CN(C)CCN(C(=O)c1ccc2ccccc2c1)c1nc2ccc(Br)cc2s1	106	0	12	144*	1
O=C(NCc1ccco1)c1ccccc1	96	-2	-2	96	-3
CS(=O)(=O)Nc1ccc(-c2cn3cccnc3n2)cc1	102	-3	12	107	-5
Cc1ccc(C(=O)c2oc3ccc(Cl)cc3c2NC(=O)CN2CCN(C)CC2)cc1	109	3	14	160*	-1
S=c1[nH]nc(CCc2nc3ccccc3[nH]2)n1-c1ccccc1	105	7.8*	-8	101	-3
CCOC(=O)C1=C(O)/C(=C/c2ccc(-c3ccccc3C(=O)O)o2)SC1=Nc1ccc(OC)cc1	100	11*	6	97	-4
Oc1sc(C=Nc2ccc(F)cc2)c2ccccc12	115	6	2	98	13*
COc1ccc(N(CC(=O)N/N=C/c2ccc(N(C)C)cc2)S(=O)(=O)c2ccccc2)cc1	108	1	4	104	-1
CN(C)CCCN(C(=O)c1ccc(S(=O)(=O)N2CCc3ccccc32)cc1)c1nc2c(Cl)cccc2s1	109	-2	58*	257*	-2
Cc1ccc(Cl)c2c(N=Nc3ccccc3)c(O)[nH]c12	103	7	11	111	4.6*
Cc1ccc(S(=O)(=O)Nc2cccc3ncccc23)cc1	95	-3	-4	100	-3
COc1ccc(C(=O)N[C@H](C(=O)Nc2nc3ccccc3[nH]2)C(C)C)cc1	103	-4	2	104	-3
C[N+](C)(C)C[C@H](O)CC(=O)O	102	nt	3	107	nt
SMILES	MEKK3 PB1 HTS	VIM-2 inh	MEKK2 mut-MEK5	MEKK2wt PB1 HTS	IMP-1 inh
COc1ccccc1NC(=O)C1=C(C)NC(SCC(=O)c2ccc(C)cc2)=C(C#N)C1c1ccco1 (stereo not drawn)	nt	-3	nt	nt	4.5*
COc1cccc(OCCNc2cc(N3CCCCC3)ccc2[N+](=O)[O-])c1	107	1	1	106	47*
O=C1SC(c2ccccc2)=C/C1=C\N1CCCCC1	96	2	-3	94	4.8*
CN1CCc2ccccc2CC1=O	105	-3	1	102	-1
Cc1ccc(C23CC4CC(CC(C(=O)OCC(=O)NC5CCS(=O)(=O)C5)(C4)C2)C3)cc1 (stereo not drawn)	107	-3	4	105	-2
CCOC(=O)CSc1nc2ccccc2n2cnnc12	94	0	2	94	-3

Assay outcomes as filed in PubChem BioAssay.
